Laboratory results reported in ChEMBL document CHEMBL1154112, “Parallel synthesis of potent dopaminergic N-phenyltriazole carboxamides applying a novel click chemistry based phenol linker” (Bioorg Med Chem, 2009).
The source made the active and inactive calls. The rule behind the calls is not given here.

Key:
D(2) dopamine receptor [1] = molecular target: T1, D(2) dopamine receptor (Homo sapiens, UniProt P14416); assay: Binding affinity to human cloned dopamine D2-short expressed in CHO cells; assay type: cell-based
T1 sequence (P14416 whole entry): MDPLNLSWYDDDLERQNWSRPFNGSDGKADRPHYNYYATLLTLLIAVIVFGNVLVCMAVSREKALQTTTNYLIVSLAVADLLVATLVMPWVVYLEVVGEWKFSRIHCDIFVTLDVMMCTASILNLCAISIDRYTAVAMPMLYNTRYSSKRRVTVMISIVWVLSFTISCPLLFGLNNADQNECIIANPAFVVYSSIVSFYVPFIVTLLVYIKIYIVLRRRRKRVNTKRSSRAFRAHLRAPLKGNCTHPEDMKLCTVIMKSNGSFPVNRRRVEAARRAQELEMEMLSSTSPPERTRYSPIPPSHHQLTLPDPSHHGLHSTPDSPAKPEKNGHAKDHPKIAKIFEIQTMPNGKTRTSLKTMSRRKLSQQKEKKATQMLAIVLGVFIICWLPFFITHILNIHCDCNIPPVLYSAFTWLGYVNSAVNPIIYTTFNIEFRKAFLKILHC
Outline: (§1)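 Competition binding used membranes from CHO cells expressing human D2long, D2short, D3 or D4.4, with 0.5 nM final [3H]spiperone. Screening was run at 100 nM and 1 nM test compound in triplicate. Ki values come from nonlinear regression, as means of 2–4 experiments each run in triplicate.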

D(3) dopamine receptor [2] = molecular target: T2, D(3) dopamine receptor (Homo sapiens, UniProt P35462); assay: Displacement of [3H]spiperone from human cloned dopamine D3 expressed in CHO cells; assay type: cell-based; parameters: concentration or dose not given beside the values; outline: as §1
T2 sequence (P35462 whole entry): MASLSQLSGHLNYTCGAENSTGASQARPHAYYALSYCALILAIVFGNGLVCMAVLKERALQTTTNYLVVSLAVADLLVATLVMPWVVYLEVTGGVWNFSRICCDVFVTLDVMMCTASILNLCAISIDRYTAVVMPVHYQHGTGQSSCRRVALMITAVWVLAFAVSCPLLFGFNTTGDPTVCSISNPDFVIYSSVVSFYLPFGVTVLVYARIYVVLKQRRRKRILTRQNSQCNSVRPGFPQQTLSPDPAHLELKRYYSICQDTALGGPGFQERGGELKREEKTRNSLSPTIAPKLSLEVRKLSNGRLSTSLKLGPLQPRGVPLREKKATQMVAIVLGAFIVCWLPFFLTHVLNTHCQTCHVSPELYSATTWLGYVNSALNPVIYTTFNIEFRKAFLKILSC

D(2) dopamine receptor [3] = molecular target: T1, D(2) dopamine receptor; assay: Binding affinity to human cloned dopamine D2-long expressed in CHO cells; assay type: cell-based; outline: as §1
D(2) dopamine receptor [4] = molecular target: T1, D(2) dopamine receptor; assay: Displacement of [3H]spiperone from human cloned dopamine D2-long expressed in CHO cells; assay type: cell-based; outline: as §1
Sus scrofa = species: Sus scrofa; assay: Displacement of [3H]prazosin from pig alpha-1 adrenergic receptor; parameters: concentration or dose not given beside the values
Outline: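 Porcine cortical membranes at 55 µg protein per tube, [3H]prazosin as radioligand (Kd 0.06 nM). Ki obtained by non-linear regression of competition curves, means of 2–4 experiments each run in triplicate; screening run at 10 µM, 100 nM and 1 nM test compound in triplicate.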

D(1A) dopamine receptor = D(1A) dopamine receptor (Sus scrofa, UniProt P50130); assay: Binding affinity to pig dopamine D1 receptor
Chain of D(1A) dopamine receptor (P50130 whole entry): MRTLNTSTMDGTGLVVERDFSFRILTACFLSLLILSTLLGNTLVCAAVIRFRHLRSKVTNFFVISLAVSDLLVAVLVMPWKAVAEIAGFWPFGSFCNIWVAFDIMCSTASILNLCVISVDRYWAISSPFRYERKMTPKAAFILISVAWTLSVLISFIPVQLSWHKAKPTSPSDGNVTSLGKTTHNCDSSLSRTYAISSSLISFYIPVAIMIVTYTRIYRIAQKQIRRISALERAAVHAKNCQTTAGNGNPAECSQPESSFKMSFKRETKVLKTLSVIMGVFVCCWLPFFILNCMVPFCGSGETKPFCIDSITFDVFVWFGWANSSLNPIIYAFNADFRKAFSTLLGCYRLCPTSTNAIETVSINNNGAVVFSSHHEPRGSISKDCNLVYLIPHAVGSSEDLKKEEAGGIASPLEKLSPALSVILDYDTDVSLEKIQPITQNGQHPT
Outline: (§2)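 Porcine striatal membranes were incubated with 0.3 nM [3H]SCH 23390 (Kd 0.95 nM). Protein was measured by Lowry against a BSA standard. Test compounds were screened at 100 nM and 1 nM in triplicate. Ki values were derived by nonlinear regression of competition curves, as means of 2–4 experiments each run in triplicate.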

[5] = Binding affinity to pig alpha-1 adrenergic receptor; parameters: species or system Sus scrofa
Outline: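 Alpha1 binding used porcine cortical membranes with [3H]prazosin (KD 0.06 nM). Protein was measured by Lowry against a BSA standard. Ki came from nonlinear regression of competition curves, as the mean of 2–4 experiments each run in triplicate.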

D(2) dopamine receptor [6] = molecular target: T1, D(2) dopamine receptor; assay: Displacement of [3H]spiperone from human cloned dopamine D2-short expressed in CHO cells; assay type: cell-based; parameters: concentration or dose not given beside the values; outline: as §1
D(3) dopamine receptor [7] = molecular target: T2, D(3) dopamine receptor; assay: Binding affinity to human cloned dopamine D3 expressed in CHO cells; assay type: cell-based
D(4) dopamine receptor = molecular target: T3, D(4) dopamine receptor (Homo sapiens, UniProt P21917); assay: Binding affinity to human cloned dopamine D4.4 expressed in CHO cells; assay type: cell-based
T3 sequence (P21917 whole entry): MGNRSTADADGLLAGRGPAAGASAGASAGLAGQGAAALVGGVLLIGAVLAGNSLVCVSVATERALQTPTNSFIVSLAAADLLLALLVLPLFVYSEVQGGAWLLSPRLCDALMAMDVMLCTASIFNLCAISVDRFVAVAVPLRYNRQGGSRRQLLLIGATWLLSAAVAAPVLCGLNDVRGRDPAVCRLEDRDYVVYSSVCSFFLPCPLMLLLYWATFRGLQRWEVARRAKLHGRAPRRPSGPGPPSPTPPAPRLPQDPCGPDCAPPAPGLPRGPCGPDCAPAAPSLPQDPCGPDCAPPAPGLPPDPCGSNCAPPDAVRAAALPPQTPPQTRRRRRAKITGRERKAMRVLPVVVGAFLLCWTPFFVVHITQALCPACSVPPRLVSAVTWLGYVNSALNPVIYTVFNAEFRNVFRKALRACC

[8] = molecular target: D(1A) dopamine receptor (Sus scrofa) (UniProt P50130); assay: Displacement of [3H]SCH23390 from pig dopamine D1 receptor; outline: as §2
Chain of D(1A) dopamine receptor (Sus scrofa) (P50130 whole entry): as the sequence (P50130 whole entry) above

[9] = molecular target: T4, D(4) dopamine receptor (Homo sapiens) (UniProt P21917); assay: Displacement of [3H]spiperone from human cloned dopamine D4.4 expressed in CHO cells; assay type: cell-based; outline: as §1
T4 sequence (whole entry): T3 sequence (P21917 whole entry)

Compound | Ki (D(2) dopamine receptor [1]) [nM] | Activity (D(3) dopamine receptor [2]) [%] | Ki (D(2) dopamine receptor [3]) [nM] | Activity (D(2) dopamine receptor [4]) [%] | Activity (Sus scrofa) [%] | Ki (D(1A) dopamine receptor) [nM] | Ki [5] [nM] | Activity (D(2) dopamine receptor [6]) [%] | Ki (D(3) dopamine receptor [7]) [nM] | Ki (D(4) dopamine receptor) [nM] | Activity [8] | Activity [9] [%]
O=C(NCCCCN1CCN(c2cccc(Cl)c2Cl)CC1)c1cn(-c2ccc([N+](=O)[O-])cc2)nn1 | 53 | 95 | 49 | 33 | 48 | 810 | 17 | 53 | 1 | 280 | inactive | 
O=C(NCCCCN1CCN(c2ccccc2Cl)CC1)c1cn(-c2ccc([N+](=O)[O-])cc2)nn1 |  | 61 |  |  | 61 |  |  |  |  |  | inactive | 
O=C(CCCc1cn(-c2ccc([N+](=O)[O-])cc2)nn1)NCCN1CCN(c2cccc(Cl)c2Cl)CC1 |  | 39 |  |  |  |  |  |  |  |  | inactive | 37
COc1ccc(-n2cc(C(=O)NCCCCN3CCN(c4cccc(Cl)c4Cl)CC3)nn2)cc1 | 68 | 76 | 44 |  |  | 1700 | 46 |  | 4.9 | 320 | inactive | 
COc1ccccc1N1CCN(CCCCNC(=O)c2cn(-c3ccc([N+](=O)[O-])cc3)nn2)CC1 |  | 58 |  |  | 73 |  |  | 38 |  |  | inactive | 
COc1ccc(-n2cc(C(=O)NCCCCN3CCN(c4ccccc4Cl)CC3)nn2)cc1 |  | 58 |  |  | 55 |  |  |  |  |  | inactive | 
COc1ccc(-n2cc(C(=O)NCCN3CCN(c4cccc(Cl)c4Cl)CC3)nn2)cc1 |  | 40 |  |  | 39 |  |  |  |  |  | inactive | 
COc1ccccc1N1CCN(CCCCNC(=O)CCCc2cn(-c3ccc([N+](=O)[O-])cc3)nn2)CC1 |  | 51 |  | 39 | 83 |  |  | 52 |  |  | inactive | 
O=C(NCCN1CCN(c2cccc(Cl)c2Cl)CC1)c1cn(-c2ccc([N+](=O)[O-])cc2)nn1 |  | 52 |  |  | 47 |  |  |  |  |  | inactive | 
O=C(CCCc1cn(-c2ccc([N+](=O)[O-])cc2)nn1)NCCCCN1CCN(c2ccccc2Cl)CC1 |  | 51 |  |  | 64 |  |  |  |  |  | inactive | 
COc1ccccc1N1CCN(CCNC(=O)c2cn(-c3ccc([N+](=O)[O-])cc3)nn2)CC1 | 470 |  | 750 |  | 80 | 4100 | 6.5 |  | 4.9 | 140 | inactive | 
COc1ccc(-n2cc(CCCC(=O)NCCCCN3CCN(c4cccc(Cl)c4Cl)CC3)nn2)cc1 | 42 | 71 | 120 |  |  | 1800 | 42 | 43 | 9.3 | 200 | inactive | 
O=C(CCCc1cn(-c2ccc([N+](=O)[O-])cc2)nn1)NCCCCN1CCN(c2cccc(Cl)c2Cl)CC1 | 47 | 76 | 83 |  |  | 2200 | 28 | 43 | 5.7 | 240 | inactive | 

Continued, values first:

Ki (D(2) dopamine receptor [1]) [nM] | Activity (D(3) dopamine receptor [2]) [%] | Ki (D(2) dopamine receptor [3]) [nM] | Activity (D(2) dopamine receptor [4]) [%] | Activity (Sus scrofa) [%] | Ki (D(1A) dopamine receptor) [nM] | Ki [5] [nM] | Activity (D(2) dopamine receptor [6]) [%] | Ki (D(3) dopamine receptor [7]) [nM] | Ki (D(4) dopamine receptor) [nM] | Activity [8] | Activity [9] [%] | Compound
 | 42 |  |  |  |  |  |  |  |  | inactive | 41 | COc1ccc(-n2cc(CCCC(=O)NCCN3CCN(c4cccc(Cl)c4Cl)CC3)nn2)cc1
 | 38 |  |  | 58 |  |  |  |  |  | inactive |  | COc1ccc(-n2cc(CCCC(=O)NCCCCN3CCN(c4ccccc4Cl)CC3)nn2)cc1
 |  |  |  | 56 |  |  |  |  |  | inactive |  | COc1ccc(-n2cc(C(=O)NCCN3CCN(c4ccccc4OC)CC3)nn2)cc1
 | 46 |  |  | 72 |  |  | 33 |  |  | inactive |  | COc1ccc(-n2cc(CCCC(=O)NCCCCN3CCN(c4ccccc4OC)CC3)nn2)cc1
 |  |  |  | 56 |  |  |  |  |  | inactive |  | COc1ccc(-n2cc(CCCC(=O)NCCN3CCN(c4ccccc4OC)CC3)nn2)cc1
 |  |  |  | 43 |  |  |  |  |  | inactive |  | COc1ccccc1N1CCN(CCNC(=O)CCCc2cn(-c3ccc([N+](=O)[O-])cc3)nn2)CC1
 | 57 |  |  | 64 |  |  |  |  |  | inactive |  | COc1ccc(-n2cc(C(=O)NCCCCN3CCN(c4ccccc4OC)CC3)nn2)cc1
